System: HEK-293T
Assay: Multiplex assay against HEK293T
Format: toxicity, cell-based
Settings: human
Summary of the method: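 Values for tubulin, mitochondrial-mass and membrane-permeability phenotypes are per cents of cells with healthy nuclei. These cells were identified by CellPathfinder machine-learning gating of live cells that had been stained at seeding with Hoechst33342, BioTracker Green Microtubule Cytoskeleton Dye, MitoTracker Red and Annexin V Alexa Fluor 680 and imaged on a CQ1 microscope at 37°C and 5% CO2 after compound addition. The gating first set Hoechst high-intensity objects apart from normal cells, then split normal cells into healthy, pyknosed or fragmented nuclei, and pyknosed cells into mitotic or apoptotic.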

[1] = 12 h, 1 µM, compound concentration 1 uM, replicate 1
[2] = 12 h, 1 µM, compound concentration 1 uM, replicate 2
[3] = 12 h, 10 µM, compound concentration 10 uM, replicate 1
[4] = 12 h, 10 µM, compound concentration 10 uM, replicate 2
[5] = 24 h, 1 µM, compound concentration 1 uM, replicate 1
[6] = 24 h, 1 µM, compound concentration 1 uM, replicate 2
[7] = 24 h, 10 µM, compound concentration 10 uM, replicate 1
[8] = 24 h, 10 µM, compound concentration 10 uM, replicate 2
[9] = 48 h, 1 µM, compound concentration 1 uM, replicate 1
[10] = 48 h, 1 µM, compound concentration 1 uM, replicate 2
[11] = 48 h, 10 µM, compound concentration 10 uM, replicate 1
[12] = 48 h, 10 µM, compound concentration 10 uM, replicate 2

Br.CS(=O)(=O)Nc1c(O)ccc2c1CCCC2C1=NCCN1 (configuration not stated)
Population Apoptotic (%) [1]: 40%
Population Fragmented Nuclei (%) [1]: 7%
Population Healthy Nuclei (%) [1]: 80%
Population Hoechst High Intensity Objects (%) [1]: 5%
Population Membrane Permeable-Phenotype (%) [1]: 0%
Population Mitochondria Different-Phenotype (%) [1]: 45%
Population Mitotic Cells (%) [1]: 59%
Population Normal (%) [1]: 94%
Population Pyknosed Nuclei (%) [1]: 12%
Population Tubulin-Different-Phenotype (%) [1]: 26%
Total Cell Count [1]: 407
Population Apoptotic (%) [2]: 43%
Population Fragmented Nuclei (%) [2]: 5%
Population Healthy Nuclei (%) [2]: 81%
Population Hoechst High Intensity Objects (%) [2]: 8%
Population Mitochondria Different-Phenotype (%) [2]: 52%
Population Mitotic Cells (%) [2]: 56%
Population Normal (%) [2]: 91%
Population Tubulin-Different-Phenotype (%) [2]: 18%
Total Cell Count [2]: 334
Population Apoptotic (%) [3]: 48%
Population Fragmented Nuclei (%) [3]: 8%
Population Healthy Nuclei (%) [3]: 76%
Population Hoechst High Intensity Objects (%) [3]: 12%
Population Membrane Permeable-Phenotype (%) [3]: 0%
Population Mitochondria Different-Phenotype (%) [3]: 60%
Population Mitotic Cells (%) [3]: 52%
Population Normal (%) [3]: 87%
Population Pyknosed Nuclei (%) [3]: 14%
Population Tubulin-Different-Phenotype (%) [3]: 33%
Total Cell Count [3]: 381
Population Apoptotic (%) [4]: 55%
Population Fragmented Nuclei (%) [4]: 6%
Population Healthy Nuclei (%) [4]: 79%
Population Hoechst High Intensity Objects (%) [4]: 14%
Population Mitochondria Different-Phenotype (%) [4]: 67%
Population Mitotic Cells (%) [4]: 44%
Population Normal (%) [4]: 85%
Population Tubulin-Different-Phenotype (%) [4]: 26%
Total Cell Count [4]: 292
Population Apoptotic (%) [5]: 38%
Population Fragmented Nuclei (%) [5]: 10%
Population Healthy Nuclei (%) [5]: 79%
Population Hoechst High Intensity Objects (%) [5]: 5%
Population Membrane Permeable-Phenotype (%) [5]: 1%
Population Mitochondria Different-Phenotype (%) [5]: 34%
Population Mitotic Cells (%) [5]: 61%
Population Normal (%) [5]: 94%
Population Pyknosed Nuclei (%) [5]: 10%
Population Tubulin-Different-Phenotype (%) [5]: 21%
Total Cell Count [5]: 549
Population Apoptotic (%) [6]: 55%
Population Fragmented Nuclei (%) [6]: 6%
Population Healthy Nuclei (%) [6]: 80%
Population Hoechst High Intensity Objects (%) [6]: 8%
Population Membrane Permeable-Phenotype (%) [6]: 0%
Population Mitochondria Different-Phenotype (%) [6]: 41%
Population Mitotic Cells (%) [6]: 44%
Population Normal (%) [6]: 91%
Population Pyknosed Nuclei (%) [6]: 13%
Population Tubulin-Different-Phenotype (%) [6]: 17%
Total Cell Count [6]: 387
Population Apoptotic (%) [7]: 30%
Population Fragmented Nuclei (%) [7]: 11%
Population Healthy Nuclei (%) [7]: 75%
Population Hoechst High Intensity Objects (%) [7]: 6%
Population Membrane Permeable-Phenotype (%) [7]: 0%
Population Mitochondria Different-Phenotype (%) [7]: 40%
Population Mitotic Cells (%) [7]: 69%
Population Normal (%) [7]: 93%
Population Pyknosed Nuclei (%) [7]: 12%
Population Tubulin-Different-Phenotype (%) [7]: 23%
Total Cell Count [7]: 451
Population Apoptotic (%) [8]: 34%
Population Healthy Nuclei (%) [8]: 77%
Population Hoechst High Intensity Objects (%) [8]: 11%
Population Mitochondria Different-Phenotype (%) [8]: 46%
Population Mitotic Cells (%) [8]: 65%
Population Normal (%) [8]: 88%
Population Pyknosed Nuclei (%) [8]: 10%
Population Tubulin-Different-Phenotype (%) [8]: 21%
Total Cell Count [8]: 377
Population Apoptotic (%) [9]: 12%
Population Fragmented Nuclei (%) [9]: 14%
Population Healthy Nuclei (%) [9]: 78%
Population Hoechst High Intensity Objects (%) [9]: 4%
Population Membrane Permeable-Phenotype (%) [9]: 0%
Population Mitochondria Different-Phenotype (%) [9]: 20%
Population Mitotic Cells (%) [9]: 87%
Population Normal (%) [9]: 95%
Population Pyknosed Nuclei (%) [9]: 7%
Population Tubulin-Different-Phenotype (%) [9]: 14%
Total Cell Count [9]: 859
Population Apoptotic (%) [10]: 29%
Population Fragmented Nuclei (%) [10]: 11%
Population Hoechst High Intensity Objects (%) [10]: 6%
Population Mitochondria Different-Phenotype (%) [10]: 22%
Population Mitotic Cells (%) [10]: 70%
Population Normal (%) [10]: 93%
Population Pyknosed Nuclei (%) [10]: 9%
Population Tubulin-Different-Phenotype (%) [10]: 12%
Total Cell Count [10]: 532
Population Apoptotic (%) [11]: 34%
Population Fragmented Nuclei (%) [11]: 16%
Population Healthy Nuclei (%) [11]: 76%
Population Hoechst High Intensity Objects (%) [11]: 4%
Population Membrane Permeable-Phenotype (%) [11]: 1%
Population Mitochondria Different-Phenotype (%) [11]: 22%
Population Mitotic Cells (%) [11]: 65%
Population Normal (%) [11]: 95%
Population Pyknosed Nuclei (%) [11]: 6%
Population Tubulin-Different-Phenotype (%) [11]: 12%
Total Cell Count [11]: 671
Population Apoptotic (%) [12]: 48%
Population Fragmented Nuclei (%) [12]: 14%
Population Healthy Nuclei (%) [12]: 79%
Population Membrane Permeable-Phenotype (%) [12]: 0%
Population Mitochondria Different-Phenotype (%) [12]: 27%
Population Mitotic Cells (%) [12]: 51%
Population Pyknosed Nuclei (%) [12]: 5%
Population Tubulin-Different-Phenotype (%) [12]: 11%
Total Cell Count [12]: 584
